pEC50, pIC50: −log10 of the molar value. The source made the active and inactive calls. The calls are words filed in the database; no cut-off is given here.
Assays:
A2780 = test: Antiproliferative activity against human A2780 cells after 48 hrs by MTT assay; format: functional, cell-based; conditions: A2780, 48 h
Summary of the method: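 A2780 cells grown in DMEM with 10% FBS, L-glutamine and antibiotics, seeded at 10000 cells/well and allowed to adhere overnight. Treated 48 h across 20 µM–0.001 µM. MTT (5 mg/mL in PBS) added for 4 h, formazan dissolved in DMSO, absorbance read at 550 nm. % inhibition fit to a four-parameter log inhibitor vs response curve.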

[1] = target: PI3-kinase p110-alpha/p85-alpha (Homo sapiens, UniProt P42336); test: Inhibition of recombinant human full-length N-terminal His-tagged p110 alpha/p85 alpha expressed in baculovirus expression system using PIP2 as substrate preincubated for 15 mins followed by substrate addition and measured after 60 mins by ADP HiLyte 647 tracer bound ADP2 antibody-Tb conjugate based HTRF assay
Chain of PI3-kinase p110-alpha/p85-alpha (P27986 whole entry): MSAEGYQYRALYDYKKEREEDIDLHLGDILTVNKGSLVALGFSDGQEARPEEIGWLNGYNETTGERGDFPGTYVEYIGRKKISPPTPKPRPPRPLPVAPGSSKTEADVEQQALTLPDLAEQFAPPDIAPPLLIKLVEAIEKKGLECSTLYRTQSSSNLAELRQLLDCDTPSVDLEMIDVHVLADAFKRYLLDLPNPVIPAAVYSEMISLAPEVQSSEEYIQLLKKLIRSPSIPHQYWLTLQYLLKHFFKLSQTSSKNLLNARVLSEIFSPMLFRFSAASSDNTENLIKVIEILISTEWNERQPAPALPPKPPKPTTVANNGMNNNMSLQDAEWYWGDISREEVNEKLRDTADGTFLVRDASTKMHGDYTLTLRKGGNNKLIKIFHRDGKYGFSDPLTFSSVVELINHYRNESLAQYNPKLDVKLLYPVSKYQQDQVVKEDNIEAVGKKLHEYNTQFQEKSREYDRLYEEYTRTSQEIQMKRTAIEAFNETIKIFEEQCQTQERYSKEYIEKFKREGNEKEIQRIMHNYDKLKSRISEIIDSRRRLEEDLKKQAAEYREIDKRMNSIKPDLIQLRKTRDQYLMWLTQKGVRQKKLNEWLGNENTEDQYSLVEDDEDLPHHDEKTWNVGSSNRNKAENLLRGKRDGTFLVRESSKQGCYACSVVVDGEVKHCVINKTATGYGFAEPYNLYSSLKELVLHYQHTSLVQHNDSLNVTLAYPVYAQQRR
Chain of PI3-kinase p110-alpha/p85-alpha (P42336 whole entry): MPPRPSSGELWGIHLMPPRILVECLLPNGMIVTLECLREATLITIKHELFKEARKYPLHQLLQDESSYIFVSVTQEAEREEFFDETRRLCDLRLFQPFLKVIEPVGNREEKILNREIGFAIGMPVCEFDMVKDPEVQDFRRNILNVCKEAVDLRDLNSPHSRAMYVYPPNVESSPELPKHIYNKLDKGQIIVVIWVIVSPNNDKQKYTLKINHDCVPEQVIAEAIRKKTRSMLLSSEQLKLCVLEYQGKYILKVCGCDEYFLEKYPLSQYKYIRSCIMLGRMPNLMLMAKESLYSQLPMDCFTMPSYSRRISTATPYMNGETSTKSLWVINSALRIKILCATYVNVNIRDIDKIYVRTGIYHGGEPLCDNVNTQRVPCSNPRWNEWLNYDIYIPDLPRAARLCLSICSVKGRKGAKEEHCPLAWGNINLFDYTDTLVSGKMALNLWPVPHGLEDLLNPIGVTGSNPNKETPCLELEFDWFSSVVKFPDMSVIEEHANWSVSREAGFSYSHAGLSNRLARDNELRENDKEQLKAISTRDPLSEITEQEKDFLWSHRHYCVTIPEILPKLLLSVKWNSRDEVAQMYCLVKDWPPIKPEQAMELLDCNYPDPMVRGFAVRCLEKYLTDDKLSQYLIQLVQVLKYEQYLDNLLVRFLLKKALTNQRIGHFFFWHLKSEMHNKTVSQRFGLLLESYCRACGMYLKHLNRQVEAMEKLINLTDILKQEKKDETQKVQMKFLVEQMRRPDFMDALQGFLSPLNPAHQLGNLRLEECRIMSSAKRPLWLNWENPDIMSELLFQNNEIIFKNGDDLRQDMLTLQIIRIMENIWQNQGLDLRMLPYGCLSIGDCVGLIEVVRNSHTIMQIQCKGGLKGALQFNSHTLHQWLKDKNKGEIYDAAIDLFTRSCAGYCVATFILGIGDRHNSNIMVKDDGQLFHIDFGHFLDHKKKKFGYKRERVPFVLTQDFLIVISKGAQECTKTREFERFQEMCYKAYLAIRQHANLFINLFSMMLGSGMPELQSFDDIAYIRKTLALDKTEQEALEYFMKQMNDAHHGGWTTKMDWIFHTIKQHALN
Summary of the method: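 PI3Kα at 150 ng/mL (diluted stock) in 50 mM HEPES pH 7.4, 3 mM MgCl2, 2 mM DTT, 0.05% CHAPS, 50 mM NaCl, 1 mM EGTA. Compound tested over 10–0.001 µM. Final reaction held 50 µM PIP2 and 1 µM ATP. Detection mix added for 1 h, then 665/615 nm ratio read. % inhibition versus concentration fitted by four-parameter nonlinear regression to give IC50.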

[2] = Metabolic stability in dog liver microsomes assessed as parent compound remaining at 10 uM remaining after 120 mins in presence of NADPH by HPLC analysis; format: ADME, Canis lupus familiaris, Microsome; conditions: read-out: Stabilty
Summary of the method: (§1)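 Compound at 10 µM was incubated with 0.5 mg/mL liver microsomes and 1 mM NADPH (final). Samples were taken at 0, 15, 30, 60 and 120 min and stopped with acetonitrile, then centrifuged and the supernatant analysed by HPLC. Percent parent remaining was set relative to the 0 min peak area (100%).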

[3] = Metabolic stability in mouse liver microsomes assessed as parent compound remaining at 10 uM remaining after 120 mins in presence of NADPH by HPLC analysis; format: ADME, Microsome; conditions: read-out: Stabilty; summary of the method: as §1
PC-3 = test: Antiproliferative activity against human PC-3 cells after 48 hrs by MTT assay; format: functional, cell-based; conditions: PC-3, 48 h
Summary of the method: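 PC3 cells grown in RPMI 1640 with 10% FBS and 1% penicillin/streptomycin at 37 °C, 5% CO2, seeded at 10000 cells/well. Treated 48 h across 20 µM–0.001 µM. MTT (5 mg/mL in PBS) added for 4 h, then DMSO solubilization and absorbance at 550 nm. Four-parameter nonlinear fit of % inhibition.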

[4] = target: Serine/threonine-protein kinase mTOR (Homo sapiens, UniProt P42345); test: Inhibition of recombinant human GST-tagged mTOR catalytic domain (1360 to 2549 residues) expressed in baculovirus expression system using GFP-4E-BP1 as substrate preincubated for 15 mins followed by substrate addition and measured after 60 mins by TR-FRET assay
Summary of the method: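 Recombinant mTOR (FRAP1) was preincubated 15 min with serially diluted compound (10 µM–0.0005 µM, DMSO) in kinase buffer, 10 µL reaction. GFP-4E-BP1 (400 nM final) and ATP (8 µM final) were added and the reaction ran 1 h at RT. Quench buffer with Tb-anti-p4E-BP1 (pThr46) was added for 1 h at RT. TR-FRET 520/486 nm ratio was fitted by four-parameter sigmoidal regression.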

SK-OV-3 = test: Antiproliferative activity against human SK-OV-3 cells after 48 hrs by MTT assay; format: functional, cell-based; conditions: SK-OV-3, 48 h
Summary of the method: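 SK-OV-3 cells grown in McCoy's 5a with 10% FBS, 100 U/mL penicillin and 100 µg/mL streptomycin at 37 °C, 5% CO2, seeded at 10000 cells/well. Treated 48 h across 20 µM–0.001 µM. MTT (5 mg/mL in PBS) added for 4 h, DMSO solubilization, absorbance read at 550 nm. Four-parameter curve fit of % inhibition.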

[5] = AUC in Swiss mouse at 3 mg/kg, po via gavage by LC-MS/MS analysis; format: ADME, organism-based; set-up: dose 3 mg/kg; conditions: in vivo
Summary of the method: (§2)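 Female Swiss mice (n=3/group), fasted overnight, given single oral gavage dose in 0.5% CMC/0.5% Tween 80 (10 mL/kg) at 1, 3 or 10 mg/kg. Serial blood sampling at 0.16–8 h into heparinized tubes. Plasma extracted with acetonitrile containing verapamil internal standard and quantified by LC-MS/MS. Cmax, Tmax, AUC and t1/2 derived from the concentration–time profile.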

[6] = Metabolic stability in human liver microsomes assessed as parent compound remaining at 10 uM remaining after 120 mins in presence of NADPH by HPLC analysis; format: ADME, Microsome; conditions: read-out: Stabilty; summary of the method: as §1
[7] = target: T1, Voltage-gated inwardly rectifying potassium channel KCNH2 (Homo sapiens, UniProt Q12809); test: Inhibition of human ERG by patch-clamp assay
T1 sequence (Q12809 whole entry): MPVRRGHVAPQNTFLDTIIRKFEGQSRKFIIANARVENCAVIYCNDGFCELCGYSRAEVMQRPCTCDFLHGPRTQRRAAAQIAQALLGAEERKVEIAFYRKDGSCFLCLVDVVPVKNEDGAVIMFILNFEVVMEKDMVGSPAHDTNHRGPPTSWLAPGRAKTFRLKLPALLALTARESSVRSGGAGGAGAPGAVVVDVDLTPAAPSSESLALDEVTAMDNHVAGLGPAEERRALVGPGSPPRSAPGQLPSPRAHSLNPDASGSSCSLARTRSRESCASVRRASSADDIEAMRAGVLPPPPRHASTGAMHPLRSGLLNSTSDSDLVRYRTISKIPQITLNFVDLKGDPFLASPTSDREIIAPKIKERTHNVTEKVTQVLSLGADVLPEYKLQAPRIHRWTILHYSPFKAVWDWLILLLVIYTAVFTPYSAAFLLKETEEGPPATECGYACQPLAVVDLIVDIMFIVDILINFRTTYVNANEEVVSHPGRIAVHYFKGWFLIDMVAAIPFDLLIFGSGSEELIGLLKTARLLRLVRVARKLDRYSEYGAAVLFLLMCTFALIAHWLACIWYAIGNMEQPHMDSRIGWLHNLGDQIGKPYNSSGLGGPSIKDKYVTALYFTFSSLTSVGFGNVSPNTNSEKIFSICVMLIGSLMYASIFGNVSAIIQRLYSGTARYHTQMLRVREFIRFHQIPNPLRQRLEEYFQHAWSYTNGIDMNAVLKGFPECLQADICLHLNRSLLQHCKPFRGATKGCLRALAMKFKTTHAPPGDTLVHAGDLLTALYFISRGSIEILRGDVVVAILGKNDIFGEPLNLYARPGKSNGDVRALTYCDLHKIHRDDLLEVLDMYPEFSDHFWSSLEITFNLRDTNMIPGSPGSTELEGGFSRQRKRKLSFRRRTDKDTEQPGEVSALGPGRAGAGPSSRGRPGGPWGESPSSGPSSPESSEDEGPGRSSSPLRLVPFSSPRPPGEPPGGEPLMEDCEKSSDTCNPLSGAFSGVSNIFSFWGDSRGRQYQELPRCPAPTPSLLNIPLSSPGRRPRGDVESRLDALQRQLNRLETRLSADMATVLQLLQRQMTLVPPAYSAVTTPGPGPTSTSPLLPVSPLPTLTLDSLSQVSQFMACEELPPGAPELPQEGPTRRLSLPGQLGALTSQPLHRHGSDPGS

[8] = target: T1, Voltage-gated inwardly rectifying potassium channel KCNH2; test: Inhibition of human ERG channel trafficking expressed in mammalian expression system at 1 to 30 uM by HERG-Lite assay; conditions: dose 1-30 µM
Summary of the method: (§3)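 HERG-lite assay scoring both channel blocking and trafficking inhibition, with test compound at 1, 10 and 30 µM. Geldanamycin (1 µM) served as the trafficking-inhibition reference and astemizole as the standard hERG binder.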

Cytochrome P450 2C19 = Cytochrome P450 2C19 (Homo sapiens, UniProt P33261); test: Inhibition of CYP2C19 in human liver microsomes using isoform-specific probe substrates preincubated for 5 mins followed by NADPH addition by LC-MS/MS analysis; format: ADME
Chain of Cytochrome P450 2C19 (P33261 whole entry, canonical isoform): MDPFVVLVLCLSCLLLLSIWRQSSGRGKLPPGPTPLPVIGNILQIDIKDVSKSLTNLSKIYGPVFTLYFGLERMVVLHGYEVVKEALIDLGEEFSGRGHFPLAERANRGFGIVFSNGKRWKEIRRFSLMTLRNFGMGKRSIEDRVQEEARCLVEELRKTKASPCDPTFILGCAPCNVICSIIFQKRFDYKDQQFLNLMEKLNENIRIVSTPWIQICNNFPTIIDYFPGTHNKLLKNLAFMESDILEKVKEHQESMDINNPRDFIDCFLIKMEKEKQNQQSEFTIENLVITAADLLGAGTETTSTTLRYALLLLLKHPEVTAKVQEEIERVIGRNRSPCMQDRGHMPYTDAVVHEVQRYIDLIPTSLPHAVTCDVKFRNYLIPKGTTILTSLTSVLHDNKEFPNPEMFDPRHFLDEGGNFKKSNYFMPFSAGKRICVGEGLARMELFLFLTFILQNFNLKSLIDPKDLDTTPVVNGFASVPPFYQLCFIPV
Summary of the method: (§4)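 Human liver microsomes premixed with buffer and a CYP-specific FDA-recommended probe substrate, then spiked with inhibitor, in duplicate. After 5 min preincubation at 37 °C, reaction started with NADPH and run at 37 °C for a set time, then quenched. Metabolite formation quantified by HPLC/LC-MS/MS to derive the concentration giving 50% inhibition.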

Cytochrome P450 3A4 = Cytochrome P450 3A4 (Homo sapiens, UniProt P08684); test: Inhibition of CYP3A4 in human liver microsomes using isoform-specific probe substrates preincubated for 5 mins followed by NADPH addition by LC-MS/MS analysis; format: ADME; summary of the method: as §4
Chain of Cytochrome P450 3A4 (P08684 whole entry, canonical isoform): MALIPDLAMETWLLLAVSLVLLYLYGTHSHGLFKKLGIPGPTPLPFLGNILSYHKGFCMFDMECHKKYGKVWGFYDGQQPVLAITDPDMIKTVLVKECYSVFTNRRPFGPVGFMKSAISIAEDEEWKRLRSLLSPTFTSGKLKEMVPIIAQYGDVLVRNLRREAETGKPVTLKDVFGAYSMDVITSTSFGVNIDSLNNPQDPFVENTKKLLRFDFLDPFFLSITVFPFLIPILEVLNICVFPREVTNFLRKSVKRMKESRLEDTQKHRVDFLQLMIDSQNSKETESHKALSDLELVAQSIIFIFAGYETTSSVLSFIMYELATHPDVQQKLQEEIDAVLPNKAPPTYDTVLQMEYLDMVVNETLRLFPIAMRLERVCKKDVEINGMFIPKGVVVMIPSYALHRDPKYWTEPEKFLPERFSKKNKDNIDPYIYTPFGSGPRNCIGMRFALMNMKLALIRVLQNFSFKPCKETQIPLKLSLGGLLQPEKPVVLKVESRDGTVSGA

Homo sapiens = species on record: Homo sapiens; test: Channel blockade of human ERG G601S mutant expressed in mammalian expression system assessed as effect on surface expression of channel at 1 to 30 uM by HERG-Lite assay; conditions: dose microM 1-30; summary of the method: as §3
Cytochrome P450 2D6 = Cytochrome P450 2D6 (Homo sapiens, UniProt P10635); test: Inhibition of CYP2D6 in human liver microsomes using isoform-specific probe substrates preincubated for 5 mins followed by NADPH addition by LC-MS/MS analysis; format: ADME; summary of the method: as §4
Chain of Cytochrome P450 2D6 (P10635 whole entry, canonical isoform): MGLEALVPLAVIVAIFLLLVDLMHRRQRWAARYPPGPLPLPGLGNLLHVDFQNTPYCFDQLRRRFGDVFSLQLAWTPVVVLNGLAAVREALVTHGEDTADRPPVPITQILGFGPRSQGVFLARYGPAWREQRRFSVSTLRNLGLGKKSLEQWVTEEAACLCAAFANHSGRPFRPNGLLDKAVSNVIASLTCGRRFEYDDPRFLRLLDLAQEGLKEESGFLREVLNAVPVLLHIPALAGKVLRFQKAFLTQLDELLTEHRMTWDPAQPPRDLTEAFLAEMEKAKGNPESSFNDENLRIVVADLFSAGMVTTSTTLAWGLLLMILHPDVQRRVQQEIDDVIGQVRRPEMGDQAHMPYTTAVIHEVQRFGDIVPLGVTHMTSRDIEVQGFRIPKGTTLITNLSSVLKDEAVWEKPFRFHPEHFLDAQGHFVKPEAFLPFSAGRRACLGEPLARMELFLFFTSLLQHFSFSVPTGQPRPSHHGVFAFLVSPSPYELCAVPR

[9] = Cmax in Swiss mouse at 3 mg/kg, po via gavage by LC-MS/MS analysis; format: ADME, organism-based; set-up: route oral, dose 3 mg/kg; conditions: in vivo; summary of the method: as §2
[10] = Tmax in Swiss mouse at 3 mg/kg, po via gavage by LC-MS/MS analysis; format: ADME, organism-based; conditions: in vivo
Summary of the method: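 Female Swiss mice (n=3/group) were fasted overnight, then gavaged with compound in 0.5% CMC/0.5% Tween 80 at 10 mL/kg. Serial blood samples at 0.16, 0.5, 1, 2, 4, 6 and 8 h were taken into heparinized tubes and spun to plasma. Plasma was extracted with acetonitrile containing verapamil (400 ng/mL) and quantified by LC-MS/MS against plasma calibration curves. Tmax was derived from the concentration–time profile.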

[11] = Elimination half life in Swiss mouse at 3 mg/kg, po via gavage by LC-MS/MS analysis; format: ADME, organism-based; conditions: in vivo, read-out: beta t1/2 (converted); summary of the method: as §2
[12] = Drug uptake in Swiss mouse plasma at 10 mg/kg, po via gavage by LC-MS/MS analysis; format: ADME, organism-based; conditions: in vivo; summary of the method: as §2

| Compound | pIC50 (A2780) | pIC50 [1] | pEC50 (PC-3) | pIC50 [4] | pEC50 (SK-OV-3) | also measured |
| --- | --- | --- | --- | --- | --- | --- |
| Cc1cc(N)ncc1-c1nc(Oc2ccc(C(=O)N(C)C)cc2)nc(N2CCOCC2)n1 | < 5.00 | < 5.00 | – | – | – | – |
| CN(C)C(=O)c1ccc(Oc2nc(-c3cnc(N)[nH]3)nc(N3CCOCC3)n2)cc1 | 5.63 | 6.05 | – | – | – | – |
| CN(C)C(=O)c1ccc(Oc2nc(-c3cccc4[nH]ccc34)nc(N3CCOCC3)n2)cc1 | 6.05 | 6.25 | – | – | – | – |
| CN(C)C(=O)c1ccc(Oc2nc(-c3cccc4[nH]ncc34)nc(N3CCOCC3)n2)cc1 | 6.28 | – | 5.71 | 5.87 | 6.28 | remaining at 2 h, 10 µM [2]: 83%; remaining at 2 h, 10 µM [3]: 45%; AUC [5]: 5.25 µM·h; remaining at 2 h, 10 µM [6]: 100% |
| Cc1cc(-c2nc(Oc3ccc(C(=O)N(C)C)cc3)nc(N3CCOCC3)n2)cnc1N | 5.82 | 6.34 | – | – | – | – |
| Cc1nc(N)ccc1-c1nc(Oc2ccc(C(=O)N(C)C)cc2)nc(N2CCOCC2)n1 | < 5.00 | 5.47 | – | – | – | – |
| CN(C)C(=O)c1ccc(Oc2nc(-c3ccnc4[nH]ccc34)nc(N3CCOCC3)n2)cc1 | 6.43 | 7.10 | 6.52 | 6.66 | 6.43 | remaining at 2 h, 10 µM [2]: 77%; pIC50 [7]: < 5.00; remaining at 2 h, 10 µM [3]: 68%; inhibition (INH) [8]: Not Active; pIC50 (Cytochrome P450 2C19): < 5.00; pIC50 (Cytochrome P450 3A4): < 5.00; Activity (Homo sapiens): Active; pIC50 (Cytochrome P450 2D6): < 5.00; AUC [5]: 16.8 µM·h; Cmax [9]: 3080 nM; Tmax [10]: 1 h; remaining at 2 h, 10 µM [6]: 92%; half-life [11]: 2.8 h |
| CN(C)C(=O)c1ccc(Oc2nc(-c3cccc4[nH]nnc34)nc(N3CCOCC3)n2)cc1 | < 5.00 | < 5.00 | – | – | – | – |
| CN(C)C(=O)c1ccc(Oc2nc(-c3cnc(N)nc3)nc(N3CCOCC3)n2)cc1 | 6.25 | 6.57 | 6.10 | 6.02 | 6.66 | – |
| CN(C)C(=O)c1ccc(Oc2nc(-c3ccc(N)nc3)nc(N3CCOCC3)n2)cc1 | 6.70 | 6.68 | 6.55 | 6.70 | 6.68 | remaining at 2 h, 10 µM [2]: 93%; pIC50 [7]: < 6.00; remaining at 2 h, 10 µM [3]: 102%; inhibition (INH) [8]: Not Active; pIC50 (Cytochrome P450 2C19): < 5.00; pIC50 (Cytochrome P450 3A4): < 5.00; Activity (Homo sapiens): Active; pIC50 (Cytochrome P450 2D6): < 5.00; AUC [5]: 10.9 µM·h; Cmax [9]: 2010 nM; Tmax [10]: 1.4 h; remaining at 2 h, 10 µM [6]: 93%; half-life [11]: 2.7 h |
| Cc1nc(N)sc1-c1nc(Oc2ccc(C(=O)N(C)C)cc2)nc(N2CCOCC2)n1 | 5.96 | 6.85 | – | – | – | – |
| CN(C)C(=O)c1ccc(Oc2nc(-c3cccc(O)c3)nc(N3CCOCC3)n2)cc1 | 7.05 | 8.00 | – | – | – | Drug uptake [12]: Not Active |

From ChEMBL document CHEMBL4699485, “Discovery and Development of SPR519 as a Potent, Selective, and Orally Bioavailable Inhibitor of PI3Kα and mTOR Kinases for the Treatment of Solid Tumors” (J Med Chem, 2020)
